High-throughput results deposited in PubChem BioAssay by several laboratories.
CYP2C9 inhib: blockers of cytochrome P450 2C9 activity – biochemical, luminescence, ADME assay, primary screen | P11712 | CYP2C9 Supersomes, luciferin-H conversion | inhibition, % at 5 µM | 96,000 compounds, 20% hits | AID 777, 2007;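 active means blocking of liver enzyme CYP2C9 beyond about 50% at 5 µM, limit read from the data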
CYP2C19 act: human CYP2C19 activators, primary screen, biochemical, luminescence; 96,000 tested, under 10 active; recombinant CYP2C19, luciferin-H EGE luminescence; active compounds read high; 0 = fully inhibited enzyme, 1 = untreated enzyme; activation factor at 5 µM;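 active means activation factor of at least 2 at 5 µM in the primary screen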
Target sequence (P33261 whole entry, looked up): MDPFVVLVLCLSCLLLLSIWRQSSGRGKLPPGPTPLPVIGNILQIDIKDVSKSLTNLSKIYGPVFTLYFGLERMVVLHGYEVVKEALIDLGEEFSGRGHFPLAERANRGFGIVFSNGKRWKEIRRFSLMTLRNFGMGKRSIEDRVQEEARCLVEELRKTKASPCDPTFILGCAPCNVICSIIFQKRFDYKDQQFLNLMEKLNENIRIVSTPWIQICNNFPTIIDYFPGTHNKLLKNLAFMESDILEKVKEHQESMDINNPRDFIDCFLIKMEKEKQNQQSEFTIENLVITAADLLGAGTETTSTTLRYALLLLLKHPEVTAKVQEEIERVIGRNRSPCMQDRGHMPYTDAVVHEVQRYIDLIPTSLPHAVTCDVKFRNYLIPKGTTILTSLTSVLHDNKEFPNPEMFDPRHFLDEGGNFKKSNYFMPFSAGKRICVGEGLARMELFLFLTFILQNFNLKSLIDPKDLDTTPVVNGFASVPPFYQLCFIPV
Cav3 T inh: Cav3.2 calcium influx blockers – cell-based, Fluo-4 calcium fluorescence, FDSS, MLSMR library, primary screen; Voltage-dependent T-type calcium channel subunit alpha-1H (Homo sapiens), O95180; Cav3.2-expressing cells; active compounds read low; B-score at 10 µM; 100,000 compounds, 4% hits; AID 449739, 2010;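 active means single-dose well whose peak fluorescence ratio is a statistical outlier from its plate by either plate-standardised score or position-corrected B-score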
CYP2C19 inhib: blockers of cytochrome P450 2C19 activity – biochemical, luminescence, ADME assay, primary screen; P33261; CYP2C19 Supersomes, luciferin-H EGE luminescence, 30 min; inhibition, % at 5 µM; 96,000 compounds, 21% hits; AID 778, 2007;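 active means CYP2C19 inhibition above a set limit at 5 µM in the primary screen, cut at about 50% in these data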
CYP2C9 activ: human CYP2C9 activators, primary screen, biochemical, luminescence; AID 1024, 2008; 96,000 compounds, 1.4% hits; Cytochrome P450 2C9 (Homo sapiens), P11712; recombinant CYP2C9, luciferin-H conversion; active compounds read high; factor 1 = untreated enzyme, 0 = blocked; activation factor at 5 µM;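 active means activation factor of 2 or more for CYP2C9 at a 5 µM dose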
Rev-RRE block: HIV-1 Rev-RRE binding inhibitors, primary screen, biochemical, FRET, protein-RNA interaction; P05866; Rev peptide-RRE RNA binding; inhibition, % at 8 µM; 97,000 compounds, 0.79% hits; AID 704, 2007;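 active means inhibition above the screen-wide mean plus 3 SD, cut at about 35% in these data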
Target sequence (P05866 whole entry, looked up): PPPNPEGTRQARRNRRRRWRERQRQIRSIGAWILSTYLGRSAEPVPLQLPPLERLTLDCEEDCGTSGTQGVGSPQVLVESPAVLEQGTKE
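Test system: labelled RRE RNA duplex and labelled Rev peptide. Times: 5 min compound–RNA preincubation, then 15 min with peptide, 25 °C. Doses: single-dose 8 µM. Measured by: FRET, excitation 480 nm, emission 540 nm donor and 671 nm acceptor. Measure: % inhibition of FRET ratio versus controls.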
A number is an active result; – = inactive; · = not tested or not shown; [ ] = remark or other dose. An excerpt weighted towards active compounds, which were near 27% of everything screened.

SMILES	CYP2C9 inhib	CYP2C19 act	Cav3 T inh	CYP2C19 inhib	CYP2C9 activ	Rev-RRE block
CCCCCn1c(N2CCN(Cc3ccccc3)CC2)nc2c1c(=O)[nH]c(=O)n2C	–	–	–	61	–	–
COc1cccc(OC)c1-c1nn2c(-c3ccco3)nnc2s1	68	–	–	89	–	·
CCN1C(=O)c2cccc3cccc1c23	–	–	–	–	4.1	–
CCc1nnc(NC(=O)CSc2nnc(Cc3ccccc3)o2)s1	–	–	3.85	–	–	–
COc1cc(NC(=O)C2CCCN(S(=O)(=O)c3cccc4nsnc34)C2)cc(OC)c1 (configuration not stated)	63	–	–	–	–	–
CCCNC(=S)Nc1ccc2nc(-c3ccccn3)c(-c3ccccn3)nc2c1	–	–	·	–	–	–
COc1ccc(CCN=CC2=C(O)CCCC2=O)cc1OC	–	–	–	–	–	–
O/N=C/c1cc(Cl)ccc1OCc1ccccc1Cl	61	–	–	–	–	–
O=C(CSCC(=O)N1CCOCC1)Nc1ccccc1	–	–	–	57.1	–	–
COc1ccc(-c2ccnc(SCC(=O)Nc3ccccn3)n2)cc1	·	·	–	·	·	–
Cc1nn(C)c(C)c1CN(C)C(=O)c1cnn2c1NC(c1ccccc1)CC2C(F)(F)F (configuration not stated)	65.2	–	–	–	–	–
Cc1cccc(NC(=O)CSc2nnc(Cn3nnc(-c4ccccc4)n3)n2-c2ccccc2)c1	–	–	–	–	–	–
Cc1cc(-c2nnc(-c3ccccc3)c(-c3ccccc3)n2)c(C)o1	71	–	–	–	–	–
O=C(CCCCCCN1C(=O)c2ccccc2C1=O)NC1CCCCC1	·	·	–	·	·	–
Nc1nc2ccccc2n1CCOc1ccccc1Cl	–	–	–	56	–	–
CCOC(=O)c1nnn(-c2nonc2N)c1CN1CCc2ccccc2C1	58.0	–	–	–	–	–
COc1cccc(CNc2ncnc3cc(OC)c(OC)cc23)c1	–	–	–	–	–	–
Cc1cccc(N2CCN(C(=O)c3ccncc3)CC2)c1C	86	–	–	100	–	–
OC(CSc1ccccc1Cl)CN1CCN(c2ccccc2F)CC1 (configuration not stated)	–	–	–	–	–	–
Cc1ccc2[nH]c(=O)c(CNC(C)C)cc2c1	–	–	–	–	–	–
Cc1ccc(S(=O)(=O)C2(C(=O)N3CCCCCC3)CC2)cc1	–	–	–	78.6	–	–
O=C(CSc1ccc2nnc(-c3ccc(Cl)cc3)n2n1)N1CCc2ccccc21	85.1	–	·	–	–	–
CC(=O)N1C2CCCCC2S[C@H]2CCCCC21 (some centres not stated)	–	–	–	–	–	–
Cc1cc(N2CCN(C(=O)c3ccco3)CC2)nc(-c2ccccc2)n1	55	–	–	74	–	·
CCC1(CC)Cc2ccccc2C(Nc2c(C)n(C)n(-c3ccccc3)c2=O)=N1	–	–	–	–	–	–
SMILES	CYP2C9 inhib	CYP2C19 act	Cav3 T inh	CYP2C19 inhib	CYP2C9 activ	Rev-RRE block
CC(C(=O)Nc1ccc(S(=O)(=O)N2CCCC2)cc1)N1CCN(C(=O)c2ccco2)CC1 (configuration not stated)	64	–	–	–	–	–
COc1ccccc1C(=O)Nc1ccc(N2CCN(S(C)(=O)=O)CC2)cc1	–	–	–	53.4	–	–
CCOC(=O)c1cccc2c1-c1ccccc1/C2=N/O	66	–	–	–	–	–
COc1ccc(C(=O)NC(=S)NCCO)cc1Br	–	–	–	–	–	–
O=C1CC(C2CCCO2)C(=O)N1Cc1ccccc1 (configuration not stated)	–	–	·	–	–	–
c1ccc(CC2CCN(C3=Nc4cccc5cccc3c45)CC2)cc1	–	–	·	86.7	–	42.1
CCOC(=O)C1=C(N)Oc2cc(C)oc(=O)c2C1c1cccnc1 (configuration not stated)	63	–	–	60	–	–
CCCOC(=O)c1cc(-c2ccc(/C=C3/C(=O)N(C)C(=O)C(C#N)=C3C)o2)ccc1Cl	·	·	·	·	·	–
Cc1nn(C2CCS(=O)(=O)C2)c(Cl)c1/C=C/C(=O)OCC(=O)Nc1ccccc1OC(F)F (configuration not stated)	69	–	–	67	–	–
CC(C)(C)c1nnc2sc(SC/C(O)=C(\C#N)c3nc4ccccc4[nH]3)nn2c1=O	–	–	–	68	–	–
CCNC(=O)c1ccc(-n2nc(C)cc2-c2ccccc2)cc1	–	–	–	–	–	–
CS(=O)(=O)N(CCc1ccccc1)CC(=O)NCc1ccncc1	99	–	·	100	–	–
O=C(Nc1ccccc1)c1ccccc1OCC(O)CN1C(=O)c2ccccc2S1(=O)=O (configuration not stated)	76	–	–	63	–	–
CC(CN(C)Cc1ccccc1)OC(=O)c1ccc2c(c1)OCCO2 (configuration not stated)	–	–	–	–	–	·
CC1=C(c2ccc(C)cc2)S(=O)(=O)N(CC(=O)O)C1=O	82	–	–	–	–	·
Clc1ccc(-c2nc3ncccn3c2Nc2ccc3c(c2)OCO3)cc1	–	–	–	–	–	–
Cc1ccc(NC(=O)CCNS(=O)(=O)c2cccc3nonc23)cc1	–	–	–	–	–	·
Cc1ccc(Nc2nnc(SCC(=O)Nc3ccc(S(=O)(=O)N4CCOCC4)cc3)s2)cc1	74	–	–	–	–	–
c1ccc(-c2cc3c(N4CCOCC4)ncnc3s2)cc1	–	–	–	78.7	–	·
CC(=O)NC(NC(C)=O)c1ccc(Br)cc1	–	–	–	–	–	–
Clc1cccc(-c2nn3c(Cn4cnc5ccccc54)nnc3s2)c1	–	–	–	–	–	–
OC(COc1ccc(C2C=CCC2)cc1)CN1CCCCC1 (configuration not stated)	–	–	–	–	–	–
Cc1cc(C(=O)CSc2nc(N)cc(=O)[nH]2)c(C)n1CCc1ccc(F)cc1	–	–	–	–	–	–
O=[N+]([O-])c1ccc2nc(SCc3ccccc3Cl)sc2c1	–	–	-4.1	–	–	–
O=C(C(Cc1ccccc1)N1C(=O)c2ccccc2C1=O)N1CCc2ccccc21 (configuration not stated)	·	·	–	·	·	–
